GPR7 antag: human neuropeptides B/W receptor 1 antagonism | P48145 | GPR7-expressing cells, fluorescence antagonist assay | inhibition, % at 4.4 µM | hit rate 1.1% among 290,000 | AID 1861; in the data active = inhibition above about 16%, passing the limit was not always enough;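 also: cells stimulated with the agonist NPW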
OX1R antag-1: OX1R (human) antagonism; AID 485270; inhibition, % at 6.6 µM; OX1R-expressing cells, FRET antagonist read-out; hit rate 1.8% among 330,000; O43613; in the data active = inhibition mostly above about 38%, no sharp cut-off; inactive = mostly below about 40%
Target sequence (O43613 whole entry, looked up): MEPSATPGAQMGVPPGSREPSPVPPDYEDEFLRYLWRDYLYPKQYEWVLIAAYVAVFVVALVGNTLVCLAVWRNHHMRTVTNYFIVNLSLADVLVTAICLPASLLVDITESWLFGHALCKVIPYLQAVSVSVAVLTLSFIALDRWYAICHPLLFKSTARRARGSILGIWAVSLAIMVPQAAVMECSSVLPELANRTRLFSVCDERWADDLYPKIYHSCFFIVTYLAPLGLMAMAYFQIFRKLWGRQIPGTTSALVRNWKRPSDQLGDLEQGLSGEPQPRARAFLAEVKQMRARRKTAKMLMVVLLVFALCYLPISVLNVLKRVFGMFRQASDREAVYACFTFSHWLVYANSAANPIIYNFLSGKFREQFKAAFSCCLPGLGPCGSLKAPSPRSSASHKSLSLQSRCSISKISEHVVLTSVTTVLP
OX1R antag-2: human HCRTR1 antagonism; hit rate 0.43% among 330,000; CHO/OX1R cells, Fluo-8 calcium fluorescence, orexin A; O43613; inhibition, % at 5 µM; AID 434989;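 active = inhibition above its plate's threshold, mean inhibition of all tested compounds on the plate plus 3 SD, cut at about 37% in these data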
TAAR1 agonist: agonists of human TAAR1; Q96RJ0; CHO RD-HGA16 TAAR1, Fluo-8 calcium fluorescence; vehicle wells 0%, saturating PEA agonist 100%; activation, % at 3 µM; hit rate 0.99% among 360,000;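 active = activation above the mean activation of all test compounds in the run plus 3 SD, cut at about 38% in these data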
Target sequence (Q96RJ0 whole entry, looked up): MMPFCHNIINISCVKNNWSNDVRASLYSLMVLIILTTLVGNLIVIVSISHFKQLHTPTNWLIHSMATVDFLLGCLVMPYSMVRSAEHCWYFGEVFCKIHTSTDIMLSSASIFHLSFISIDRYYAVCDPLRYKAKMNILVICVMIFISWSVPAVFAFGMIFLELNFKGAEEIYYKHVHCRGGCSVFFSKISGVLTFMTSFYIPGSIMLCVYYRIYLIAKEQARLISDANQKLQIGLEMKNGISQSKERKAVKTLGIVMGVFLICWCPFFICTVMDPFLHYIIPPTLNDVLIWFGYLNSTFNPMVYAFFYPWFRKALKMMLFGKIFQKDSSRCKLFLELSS
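Assay system – CHO-derived RD-HGA16 cells with stable Gα16 and human TAAR1 · Compound dosing – one-point dosing at 3 µM (nominal) · Incubation – 17-24 h seeding, 75 min 37 °C dye, 30 min RT · Measured by – kinetic Fluo-8 calcium fluorescence · Control set – DMSO vehicle as 0%, PEA at EC100 as 100% · Repeats – single well for each compound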
TAAR1 antag: antagonists of human TAAR1. inhibition, % at 3 µM. Q96RJ0. CHO RD-HGA16 TAAR1, Fluo-8 calcium fluorescence, antagonist. AID 624466. hit rate 1.5% among 360,000;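 active = inhibition above a per-plate cutoff, the mean inhibition of test compounds on that plate plus 3 SD, cut at about 49% in these data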
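test system = CHO RD-HGA16 cells bearing hTAAR1 | replication = singlicate | controls = DMSO-only wells and EC80 β-PEA-stimulated wells | reagent = EC80 β-phenethylamine stimulus | read-out basis = percent inhibition of PEA-evoked calcium signal, max/basal emission ratio | schedule = seeding 17-24 h prior, 75-min 37 °C, 30-min RT dye loading | signal = kinetic Fluo-8 calcium fluorescence measurement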
CHO parental Ca: counter-screen: ATP calcium response change in parental CHO cells; hit rate 0.63% among 330,000; inhibition, % at 5.6 µM; parental CHO-K1, ATP-induced calcium, Fluo-8 fluorescence;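 active = inhibition above that plate's mean sample inhibition plus 3 SD, cut at about 26% in these data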
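Test system: untransfected parental CHO cell line; also added: ATP stimulus; dosing: 5.6 µM, single dose; signal: calcium-sensitive Fluo-8 fluorescence; measure: percent inhibition of ATP-evoked calcium rise, normalized to controls; benchmarks: low control ATP plus DMSO, high control DMSO only; replication: one well per compound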
TAAR1 ag confirm: human TAAR1 agonism, confirmed; shares compounds with TAAR1 agonist; CHO RD-HGA16 TAAR1, Fluo-8 calcium fluorescence; scaled: DMSO 0%, maximal phenethylamine 100%; activation, % at 3 µM; hit rate 82% among 2,400; AID 651783;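 active = activation above a cutoff set at the run's mean compound activation plus 3 SD, cut at about 39% in these data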
Ga16 nonsel ag: nonselective agonist in parental cells, TAAR1 agonist counter-screen | CHO-Ga16 parental, Fluo-8 calcium fluorescence; normalized to maximal ATP response, DMSO zero | shares compounds with TAAR1 agonist | hit rate 50% among 2,400 | activation, % at 3 µM;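 active = activation above the run cutoff, the mean activation over all tested wells plus 3 SD, cut at about 12% in these data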
TAAR1 desensitize: counter-screen for human TAAR1 agonists: agonists that desensitize TAAR1; shares compounds with TAAR1 agonist; CHO RD-HGA16 hTAAR1, Fluo-8 calcium, beta-PEA response inhibition; inhibition, % at 3 µM; hit rate 46% among 2,400; AID 651951;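 active = inhibition above the run cutoff, the mean inhibition of all test compounds plus 3 SD, cut at about 49% in these data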;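 also: beta-PEA stimulus applied at its EC80; loss of beta-PEA calcium signal after compound pretreatment read as receptor desensitization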
Ga16 nonsel ant: counter-screen for TAAR1 agonists: nonselective Ga16 antagonists; shares compounds with TAAR1 agonist; CHO-Ga16 ATP-induced calcium, Fluo-8 fluorescence; inhibition, % at 3 µM; hit rate 39% among 2,400;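 active = inhibition above the plate's mean compound inhibition plus 3 SD, computed per plate, cut at about 22% in these data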
Hits are given with their value; 0 = inactive; - = no result given. In the library only some 4.5% were active in any assay of this set; here they are far more common.

SMILES	GPR7 antag	OX1R antag-1	OX1R antag-2	TAAR1 agonist	TAAR1 antag	CHO parental Ca	TAAR1 ag confirm	Ga16 nonsel ag	TAAR1 desensitize	Ga16 nonsel ant
O=c1c2ccccc2sn1-c1ccc(F)cc1	-	0	0	57	0	0	0	31	0	0
N#C/C(=C\c1ccc(N2CCCCC2)o1)C(=O)Nc1cccc(Br)c1	0	0	92	189	101	83	93	143	87	90
CCOc1ccc(NS(=O)(=O)c2ccc(C(=O)N3CCCC(C)C3)cc2)cc1 (stereo not drawn)	-	0	36	114	79	52	121	80	84	55
CCOC(=O)N1CCOCCOCCN(C(=O)OCC)CCOCC1	0	0	0	0	0	0	-	-	-	-
COc1ccc(N(C(=O)c2snc(C(N)=O)c2N)C(C(=O)NC2CCCCC2)c2ccc(C)o2)cc1 (stereo not drawn)	0	0	0	0	0	0	-	-	-	-
Cc1noc(C)c1-c1ccc(C(=O)NCc2cccc(Cl)c2)c2occc12	-	-	-	0	0	-	-	-	-	-
COc1ccc(-c2nc3c(C)cc(Br)cn3c2Cc2ccccc2C(F)(F)F)cc1OC	-	-	-	0	0	-	-	-	-	-
CCCN1CCCCC(NC(=O)COCc2ccccc2)C1=O (stereo not drawn)	-	-	-	0	0	-	-	-	-	-
CCCN1CCc2c(sc(NC(=O)Cc3ccc(F)cc3)c2C(N)=O)C1	0	0	0	0	0	0	-	-	-	-
CC(C)CCN1C(Nc2ccccc2)=NC[C@@H]1C	0	0	0	0	0	0	-	-	-	-
CCCCc1c(-c2ccccc2OC)ncn1Cc1ccc(-c2ccccc2)cc1	-	-	-	0	0	-	-	-	-	-
O=C1C(Cl)=C(NCC2CCCO2)C(=O)N1CCc1ccccc1 (stereo not drawn)	0	0	0	74	0	0	52	0	0	0
O=C1C(Cl)=C(NCCc2ccccc2)C(=O)c2ccccc21	-	-	-	79	67	-	107	14	96	28
O=C1C=C(c2ccc(Oc3ccccc3)cc2)C[C@@H](c2ccc3c(c2)OCO3)C1	-	0	0	0	0	0	-	-	-	-
O=C1c2ccccc2C2Cc3nnccc3CN12 (stereo not drawn)	-	-	-	0	0	-	-	-	-	-
Cc1cc(Br)cn2c(Cc3cccc(F)c3)c(C3CCCCC3)nc12	-	-	-	0	0	-	-	-	-	-
O=C(Nc1ccccc1)c1cccc(S(=O)(=O)NCc2ccco2)c1	0	0	0	0	0	0	-	-	-	-
COc1c(Cl)c(=O)oc2ccc(Cl)cc12	-	-	-	0	0	-	-	-	-	-
O=C(COc1ccc(Cl)cc1)Nc1ncccn1	0	0	0	0	0	0	-	-	-	-
O=C1NC(=O)C(CC(=O)N(Cc2ccco2)C2(C(=O)NC3CCCC3)CCCCC2)N1 (stereo not drawn)	0	0	0	0	0	0	-	-	-	-
c1ccc(COc2ccc(OCCCNC3CCCC3)cc2)cc1	0	0	0	53	0	0	79	24	49	0
COc1ccc(OCC(O)CNC(C)c2ccccc2)cc1 (stereo not drawn)	0	0	0	0	0	0	-	-	-	-
CN1C(C(=O)NCCc2cccs2)CC2Cn3c(nc4cc(Cl)c(Cl)cc43)C21 (stereo not drawn)	-	0	0	69	0	0	83	0	0	0
COc1cccc(Nc2nc(NCCO)c3ccccc3n2)c1	0	0	0	50	0	0	80	0	60	0
O=S1(=O)N=C(N2CCc3ccccc3C2)c2ccccc21	0	0	0	63	0	0	61	0	0	0
SMILES	GPR7 antag	OX1R antag-1	OX1R antag-2	TAAR1 agonist	TAAR1 antag	CHO parental Ca	TAAR1 ag confirm	Ga16 nonsel ag	TAAR1 desensitize	Ga16 nonsel ant
O=C(NN=Cc1ccccc1O)C(=O)Nc1ccc(F)cc1	-	-	-	0	0	-	-	-	-	-
c1ccc(SCCOCCN2CCc3ccccc3C2)cc1	0	0	0	50	0	0	62	0	0	0
Cc1nnc2c(SC(C)C)nc3ccccc3n12	0	0	0	0	0	0	-	-	-	-
OCC1OC(n2cnc3c(NCCc4ccccc4)ncnc32)C(O)C1O (stereo not drawn)	-	0	0	70	0	0	75	0	65	0
COc1cc(CNCCc2ccccc2)cc(Br)c1OCC(=O)Nc1ccccc1C	0	0	0	88	59	0	92	21	76	34
CNc1ncnc2c1ncn2[C@H]1CN(Cc2ccncc2)C[C@@H](CO)O1	-	-	-	0	0	-	-	-	-	-
COc1ccc(-c2nnc(NC(=O)CS(=O)(=O)c3ccc(F)cc3)o2)c(OC)c1	-	0	0	0	0	0	-	-	-	-
O=C(O)CC(NC(=O)C1c2ccccc2Oc2ccccc21)c1ccc(OC2CCCC2)cc1 (stereo not drawn)	0	0	0	58	0	0	83	49	0	0
CC(C)C[C@@H]1COc2cc(NC3CC3)ccc2S(=O)(=O)N1	-	-	-	0	0	-	-	-	-	-
CCOc1cccc(C2/C(=C(/O)c3ccc4c(c3)CC(C)O4)C(=O)C(=O)N2CCCn2ccnc2)c1 (stereo not drawn)	0	0	0	0	0	0	-	-	-	-
CCc1nc(N)c(C#N)c(-c2ccco2)c1C	0	0	0	81	0	0	0	0	0	0
C=CCNCCCCOc1ccc(OCc2ccccc2)cc1	0	0	0	53	0	0	70	15	0	0
Cn1c(=O)c2[nH]c(C(O)c3ccc(Cl)cc3)nc2n(C)c1=O (stereo not drawn)	-	-	-	0	0	-	-	-	-	-
CC(=O)O[C@@H]1C=C[C@@H](C#Cc2ccc(C(C)(C)C)cc2)O[C@@H]1COC(=O)Nc1ccccc1	-	-	-	0	0	-	-	-	-	-
Cc1cc(NC(=O)CSc2nc(-c3ccco3)cc(C(F)(F)F)n2)no1	0	0	0	44	0	0	0	0	0	0
COC(=O)C1=C(C)N(Cc2cccc(C(F)(F)F)c2)C(=NCc2ccc(OC)cc2)NC1c1ccccc1 (stereo not drawn)	-	-	-	51	59	-	38	25	0	45
COc1ccc(N2CCN(C(=O)CSc3nnc(COc4cccc5cccnc45)o3)CC2)cc1	0	0	0	0	0	0	-	-	-	-
COc1ccc(OC)c2c1C(=O)CC2C (stereo not drawn)	-	-	-	0	0	-	-	-	-	-
Cc1ccccc1-c1cccc([C@@H]2C[C@H]3[C@H](CON3C)CN2Cc2ccccc2)c1	-	-	-	0	0	-	-	-	-	-
Cc1ccc(S(=O)(=O)c2ccc([N+](=O)[O-])cn2)cc1	0	0	0	0	0	0	-	-	-	-
Cc1cc(C)c(S(=O)(=O)NCCc2ccccc2)c(C)c1	0	0	0	46	0	0	52	0	0	0

Compound activity as filed in PubChem.
